Results taken from ChEMBL document CHEMBL1126036, “Quinolone antibacterial agents. Synthesis and structure-activity relationships of a series of amino acid prodrugs of racemic and chiral 7-(3-amino-1-pyrrolidinyl)quinolones. Highly soluble quinolone prodrugs with in vivo pseudomonas activity” (J Med Chem, 1992).
≈ marks a conversion by molar mass, not a printed value.

Legend:
[1] = Solubility (in 0.1 N HCl); type: physicochemical; details: read-out: S
How it was run: (§1)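 Solubility was measured either from HPLC peak areas at equilibrium or by a conventional weight-per-volume method. All solutions were held for 24 h before measurement.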

Mus musculus [2] = assay: In vivo potency against acute systemic infection in mouse caused by Streptococcus pyogenes C-203 on oral administration by gavage; type: functional; details: read-out: PD50
How it was run: (§2)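 Acute systemic mouse infection. A single oral dose was given by gavage at the time of challenge. Potency is reported as the median protective dose (PD50, mg/kg), determined by earlier published methods.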

Mus musculus [3] = assay: In vivo potency against acute systemic infection in mouse caused by Streptococcus pneumoniae SV-1 on subcutaneous injection; type: functional; details: sc, read-out: PD50
How it was run: (§3)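 Acute systemic mouse infection. A single subcutaneous dose was injected at the time of challenge. Potency is reported as the median protective dose (PD50, mg/kg), determined by earlier published methods.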

Staphylococcus aureus [4] = assay: In vitro antibacterial activity against gram positive Staphylococcus aureus UC76.; type: functional
Enterococcus faecalis = assay: In vitro antibacterial activity against gram positive Enterococcus faecalis MGH-2.; type: functional
[5] = Aqueous solubility; type: physicochemical; details: water (aqueous); read-out: S; how it was run: as §1
Mus musculus [6] = assay: In vivo potency against acute systemic infection in mouse caused by Pseudomonas aeruginosa UI-18 on oral administration by gavage.; type: functional; details: read-out: PD50; how it was run: as §2
[7] = Solubility (at pH 7.4); type: physicochemical; details: buffer; how it was run: as §1
Streptococcus pyogenes = assay: In vitro antibacterial activity against gram positive Streptococcus pyogenes C-203.; type: functional
Escherichia coli [8] = assay: In vitro antibacterial activity against gram negative Escherichia coli Vogel.; type: functional
Pseudomonas aeruginosa [9] = assay: In vitro antibacterial activity against gram negative Pseudomonas aeruginosa UI-18.; type: functional
[10] = target: DNA gyrase (Escherichia coli) (UniProt P0AES6+P0AES4); assay: In vitro concentration inhibiting DNA gyrase induced cleavage in Escherichia coli H560.; type: functional
How it was run: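 DNA gyrase test run as described in earlier work. The value is the drug concentration (µg/mL) needed to cause DNA cleavage.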

Klebsiella pneumoniae [11] = assay: In vitro antibacterial activity against gram negative Klebsiella pneumoniae MGH-2.; type: functional
Mus musculus [12] = assay: In vivo potency against acute systemic infection in mouse caused by Pseudomonas aeruginosa. UI-18. on subcutaneous injection.; type: functional; details: sc, read-out: PD50; how it was run: as §3
Escherichia coli [13] = assay: In vivo potency against acute systemic infection in mouse caused by Escherichia coli Vogel on oral administration by gavage.; type: functional; details: read-out: PD50; how it was run: as §2
Mus musculus [14] = assay: In vivo potency against acute systemic infection in mouse caused by Streptococcus pyogenes C-203 on subcutaneous injection; type: functional; details: sc, read-out: PD50; how it was run: as §3
Staphylococcus aureus [15] = assay: In vitro antibacterial activity against gram positive Staphylococcus aureus H-228.; type: functional
Streptococcus pneumoniae [16] = assay: In vitro antibacterial activity against gram positive Streptococcus pneumoniae SV-1.; type: functional
Mus musculus [17] = assay: In vivo potency against acute systemic infection in mouse caused by Streptococcus pneumoniae SV-1 on oral administration by gavage; type: functional; details: read-out: PD50; how it was run: as §2
Escherichia coli [18] = assay: In vivo potency against acute systemic infection in mouse caused by Escherichia coli vogel on subcutaneous injection.; type: functional; details: sc, read-out: PD50; how it was run: as §3
Providencia rettgeri = assay: In vitro antibacterial activity against gram negative Providencia rettgeri M-1771.; type: functional
Enterobacter cloacae [19] = assay: In vitro antibacterial activity against gram negative Enterobacter cloacae MA 2646.; type: functional
[20] = Solubility (at pH 4); type: physicochemical; details: buffer, read-out: S; how it was run: as §1
Streptococcus pneumoniae [21] = assay: In vivo potency against acute systemic infection in mouse caused by Streptococcus pneumoniae SV-1 on oral administration by gavage.; type: functional; details: read-out: PD50; how it was run: as §2
Enterobacter cloacae [22] = assay: In vitro antibacterial activity against gram negative Enterobacter cloacae MA 2646; type: functional
Streptococcus pneumoniae [23] = assay: In vivo potency against acute systemic infection in mouse caused by Streptococcus pneumoniae SV-1 on subcutaneous injection.; type: functional; details: sc, read-out: PD50; how it was run: as §3
Escherichia coli [24] = assay: In vitro antibacterial activity against gram negative Escherichia coli vogel; type: functional
Klebsiella pneumoniae [25] = assay: In vitro antibacterial activity against gram negative Klebsiella pneumoniae. MGH-2; type: functional
Mus musculus [26] = assay: In vivo potency against acute systemic infection in mouse caused by Escherichia coli vogel on oral administration by gavage; type: functional; details: read-out: PD50; how it was run: as §2
Mus musculus [27] = assay: In vivo potency against acute systemic infection in mouse caused by Escherichia coli vogel on subcutaneous injection; type: functional; details: sc, read-out: PD50; how it was run: as §3
Pseudomonas aeruginosa [28] = assay: In vitro antibacterial activity against gram negative Pseudomonas aeruginosa. UI-18; type: functional
[29] = system: DNA gyrase (Escherichia coli); assay: In vitro concentration inhibiting DNA gyrase induced cleavage in Escherichia coli H560
Mus musculus [30] = assay: In vivo potency against acute systemic infection in mouse caused by Escherichia coli Vogel on subcutaneous injection; type: functional; details: sc, read-out: PD50; how it was run: as §3
Mus musculus [31] = assay: In vivo potency against acute systemic infection in mouse caused by Escherichia coli Vogel on oral administration by gavage; type: functional; details: read-out: PD50; how it was run: as §2

| Compound | solubility [1] | ED50 (Mus musculus [2]) | MIC (Staphylococcus aureus [4]) | MIC (Enterococcus faecalis) | solubility [5] | solubility ([7]; read-out: S) | MIC (Streptococcus pyogenes) | MIC (Escherichia coli [8]) | MIC (Pseudomonas aeruginosa [9]) | ED50 (Escherichia coli [13]) | ED50 (Mus musculus [14]) | MIC (Staphylococcus aureus [15]) | MIC (Streptococcus pneumoniae [16]) | ED50 (Mus musculus [17]) | ED50 (Escherichia coli [18]) | MIC (Providencia rettgeri) | MIC (Enterobacter cloacae [19]) | solubility [20] | ED50 (Streptococcus pneumoniae [23]) | MIC (Klebsiella pneumoniae [25]) | further results |
| --- | --- | --- | --- | --- | --- | --- | --- | --- | --- | --- | --- | --- | --- | --- | --- | --- | --- | --- | --- | --- | --- |
| C[C@@H]1CN(c2c(F)c(N)c3c(=O)c(C(=O)O)cn(C4CC4)c3c2F)C[C@H](C)N1 [SPARFLOXACIN] | 400 µg/mL (≈ 1020 µM) | 17 mg/kg | 0.025 µg/mL (≈ 0.0637 µM) | 0.1 µg/mL (≈ 0.255 µM) | 90 µg/mL (≈ 229 µM) | 10 µg/mL (≈ 25.5 µM) | 0.1 µg/mL (≈ 0.255 µM) | 0.025 µg/mL (≈ 0.0637 µM) | 0.8 µg/mL (≈ 2.04 µM) | 1 mg/kg | 17 mg/kg | 0.05 µg/mL (≈ 0.127 µM) | 0.05 µg/mL (≈ 0.127 µM) | 14 mg/kg | 0.2 mg/kg | 0.2 µg/mL (≈ 0.51 µM) | 0.025 µg/mL (≈ 0.0637 µM) | 30 µg/mL (≈ 76.5 µM) | – | – | ED50 (Mus musculus [3]): 13 mg/kg; ED50 (Mus musculus [6]): 14 mg/kg; Cleavage [10]: 2.5 µg/mL; MIC (Klebsiella pneumoniae [11]): 0.05 µg/mL (≈ 0.127 µM); ED50 (Mus musculus [12]): 7 mg/kg |
| Cl.Nc1c(F)c(N2CC[C@@H](N)C2)c(F)c2c1c(=O)c(C(=O)O)cn2C1CC1.O | 200 µg/mL | 12 mg/kg | 0.006 µg/mL | 0.05 µg/mL | 2800 µg/mL | 40 µg/mL | 0.025 µg/mL | 0.013 µg/mL | 0.02 µg/mL | 1.7 mg/kg | 7.5 mg/kg | 0.025 µg/mL | 0.003 µg/mL | – | 0.3 mg/kg | 0.05 µg/mL | – | 2600 µg/mL | 3.5 mg/kg | – | ED50 (Streptococcus pneumoniae [21]): 15 mg/kg; Cleavage [10]: 0.1 µg/mL; MIC (Klebsiella pneumoniae [11]): 0.025 µg/mL; MIC (Enterobacter cloacae [22]): 0.013 µg/mL |
| CC(C)[C@H](N)C(=O)NC1CCN(c2nc3c(cc2F)c(=O)c(C(=O)O)cn3C2CC2)C1.Cl.O (stereo partly specified) | > 200000 µg/mL | 76 mg/kg | 0.4 µg/mL | 1.6 µg/mL | > 200000 µg/mL | 80 µg/mL | 1.6 µg/mL | – | – | – | 27 mg/kg | 1.6 µg/mL | 1.6 µg/mL | – | – | 1.6 µg/mL | 0.4 µg/mL | > 200000 µg/mL | – | 1.6 µg/mL | MIC (Escherichia coli [24]): 0.4 µg/mL; ED50 (Mus musculus [26]): 3 mg/kg; ED50 (Mus musculus [27]): 0.6 mg/kg; MIC (Pseudomonas aeruginosa [28]): 3.1 µg/mL |
| Cl.NCCCC[C@H](N)C(=O)NC1CCN(c2nc3c(cc2F)c(=O)c(C(=O)O)cn3C2CC2)C1.O (stereo partly specified) | > 200000 µg/mL | – | 6.3 µg/mL | > 25 µg/mL | > 300000 µg/mL | – | > 25 µg/mL | 12.5 µg/mL | – | – | – | 25 µg/mL | > 25 µg/mL | 71 mg/kg | – | 25 µg/mL | 12.5 µg/mL | > 600000 µg/mL | – | 25 µg/mL | ED50 (Mus musculus [3]): 70 mg/kg; solubility [7]: 70 µg/mL; MIC (Pseudomonas aeruginosa [28]): > 25 µg/mL |
| NC1CCN(c2nc3c(cc2F)c(=O)c(C(=O)O)cn3C2CC2)C1 (stereo unspecified) | – | 32 mg/kg | 0.013 µg/mL (≈ 0.0391 µM) | 0.2 µg/mL (≈ 0.602 µM) | – | – | 0.2 µg/mL (≈ 0.602 µM) | 0.013 µg/mL (≈ 0.0391 µM) | 0.05 µg/mL (≈ 0.15 µM) | 2 mg/kg | 14 mg/kg | 0.2 µg/mL (≈ 0.602 µM) | 0.2 µg/mL (≈ 0.602 µM) | – | 0.6 mg/kg | 0.05 µg/mL (≈ 0.15 µM) | 0.025 µg/mL (≈ 0.0752 µM) | – | 33 mg/kg | 0.025 µg/mL (≈ 0.0752 µM) | Cleavage [29]: 1 µg/mL; ED50 (Mus musculus [6]): 7 mg/kg; ED50 (Streptococcus pneumoniae [21]): 58 mg/kg; ED50 (Mus musculus [12]): 3 mg/kg |
| Cl.N[C@@H](Cc1ccccc1)C(=O)NC1CCN(c2nc3c(cc2F)c(=O)c(C(=O)O)cn3C2CC2)C1.O (stereo partly specified) | 80000 µg/mL | – | 0.4 µg/mL | 0.8 µg/mL | > 200000 µg/mL | 60 µg/mL | 1.6 µg/mL | 0.8 µg/mL | 6.3 µg/mL | 2 mg/kg | – | 3.1 µg/mL | 0.8 µg/mL | 65 mg/kg | 0.4 mg/kg | 6.3 µg/mL | 0.4 µg/mL | > 100000 µg/mL | 37 mg/kg | – | MIC (Klebsiella pneumoniae [11]): 3.1 µg/mL |
| Cl.N[C@H]1CCN(c2c(F)cc3c(=O)c(C(=O)O)cn(C4CC4)c3c2F)C1.O | – | – | 0.003 µg/mL | 0.025 µg/mL | 17000 µg/mL | – | 0.013 µg/mL | 0.006 µg/mL | 0.025 µg/mL | – | – | 0.013 µg/mL | 0.013 µg/mL | 15 mg/kg | – | 0.006 µg/mL | 0.013 µg/mL | – | 7 mg/kg | 0.003 µg/mL | Cleavage [29]: 0.1 µg/mL; ED50 (Mus musculus [30]): 0.2 mg/kg; ED50 (Mus musculus [31]): 1 mg/kg |
